Data: ChEMBL document CHEMBL4196196, “Phosphonamidate Prodrugs of a Butyrophilin Ligand Display Plasma Stability and Potent Vγ9 Vδ2 T Cell Stimulation” (J Med Chem, 2018)
One block for each compound: values may come before it. The source made the active and inactive calls. No cut-off for these calls is given here.

Key:
[1] = Stability in 50% pooled human plasma assessed as half life at 100 uM by LC-MS method; format: ADME, cell-free
Procedure, shortened: (§1)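 Compound at 100 µM final in pooled human plasma diluted to 50% with PBS, pH 7.5. Analysed by positive-mode LC-MS on C18 with a water/acetonitrile gradient from 25 to 80% over 9 min. Fraction remaining came from peak integration, and half-life was calculated from it. Each point run 2–4 times.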

[2] = target: T1, Butyrophilin subfamily 3 member A1 (Homo sapiens, UniProt O00481); assay: Binding affinity to BTN3A1 in human PBMC assessed as stimulation of Vgamma9 Vdelta2 T cells at 100 nM incubated for 3 days and measured after 11 days post compound removal by flow cytometry
Procedure, shortened: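 Human PBMC exposed to compound at 100 nM for 3 days, then left to proliferate 11 days before counting Vγ9Vδ2 T cells. […] Negative control was cells with interleukin 2 and no compound. Data from 3 independent experiments.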
Target sequence in this assay (O00481 30-513 limits assumed): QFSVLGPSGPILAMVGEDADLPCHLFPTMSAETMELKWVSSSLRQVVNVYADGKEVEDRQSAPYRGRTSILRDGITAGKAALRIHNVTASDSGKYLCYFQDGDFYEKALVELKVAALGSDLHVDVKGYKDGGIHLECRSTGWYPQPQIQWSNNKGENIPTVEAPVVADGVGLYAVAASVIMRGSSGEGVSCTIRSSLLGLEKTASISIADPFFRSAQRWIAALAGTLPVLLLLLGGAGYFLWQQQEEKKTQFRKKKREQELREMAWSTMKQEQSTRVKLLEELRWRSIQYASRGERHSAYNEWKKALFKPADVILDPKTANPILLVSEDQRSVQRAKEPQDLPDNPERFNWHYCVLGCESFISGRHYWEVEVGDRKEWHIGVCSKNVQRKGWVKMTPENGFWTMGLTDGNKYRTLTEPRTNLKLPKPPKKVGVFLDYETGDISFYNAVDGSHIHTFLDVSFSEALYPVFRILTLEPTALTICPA

[3] = target: T1, Butyrophilin subfamily 3 member A1; assay: Binding affinity to BTN3A1 in human PBMC assessed as stimulation of Vgamma9 Vdelta2 T cells at 100 nM incubated for 3 days and measured after 11 days post compound removal by flow cytometry relative to sodium (E)-5-hydroxy-4-methylpent-3-enylphosphonate
Target sequence in this assay (O00481 30-513 limits assumed): as above

[4] = target: T1, Butyrophilin subfamily 3 member A1; assay: Binding affinity to BTN3A1 in human PBMC assessed as stimulation of Vgamma9 Vdelta2 T cells at 100 nM incubated for 3 days and measured after 11 days post compound removal by flow cytometry relative to (E)-dimethyl 5-hydroxy-4-methylpent-3-enylphosphonate
Target sequence in this assay (O00481 30-513 limits assumed): as above

K562 = assay: Cytotoxicity in human K562 cells assessed as reduction in cell viability incubated for 72 hrs by cell-QB reagent based assay; conditions: K562, 72 h
Procedure, shortened: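 K562 cells seeded at 0.5 × 10⁴ per well in RPMI and exposed to a range of compound concentrations, up to 100 µM, for 72 h. Cell-QB reagent was added for the final 2 h and read by fluorescence. Viability was expressed as % of untreated cells after subtracting a media-only blank. Three independent experiments.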

[5] = target: T1, Butyrophilin subfamily 3 member A1; assay: Binding affinity to BTN3A1 in human Vgamma9 Vdelta2 T cells mixed with human K562 cells pretreated with compound for 4 hrs assessed as INF-gamma production measured after 20 hrs by ELISA
Procedure, shortened: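 K562 target cells loaded with compound for 4 h, then washed. They were co-cultured with Vγ9Vδ2 T cells purified by negative selection, at 3:1 effector:target. After 20 h, supernatant interferon γ was measured by ELISA. EC₅₀ reported with 95% CI. Three independent experiments using ≥2 donors.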
Target sequence in this assay (O00481 whole entry): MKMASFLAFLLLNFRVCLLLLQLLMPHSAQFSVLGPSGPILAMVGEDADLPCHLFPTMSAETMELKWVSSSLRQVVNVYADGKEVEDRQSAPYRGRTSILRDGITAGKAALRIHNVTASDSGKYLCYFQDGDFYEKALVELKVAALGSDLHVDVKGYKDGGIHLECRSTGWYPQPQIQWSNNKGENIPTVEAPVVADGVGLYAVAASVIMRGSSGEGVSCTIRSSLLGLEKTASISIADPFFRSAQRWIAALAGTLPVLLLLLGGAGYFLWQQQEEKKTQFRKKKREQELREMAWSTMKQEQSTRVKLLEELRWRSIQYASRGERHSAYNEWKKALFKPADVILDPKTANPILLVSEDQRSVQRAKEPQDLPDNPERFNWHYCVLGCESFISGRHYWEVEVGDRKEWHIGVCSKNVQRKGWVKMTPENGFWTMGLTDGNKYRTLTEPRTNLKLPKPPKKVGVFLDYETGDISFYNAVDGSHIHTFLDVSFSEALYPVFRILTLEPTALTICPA

[6] = Half life in human plasma; format: ADME, cell-free
Procedure, shortened: as §1, with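 “7.5. Incubated for various times, including 2 and 24 h, then extracted with acetonitrile and centrifuged.” for “7.5.”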

[7] = Stability in 50% pooled human plasma assessed as compound hydrolysis at 100 uM after 2 hrs by LC-MS method relative to control; format: ADME, cell-free; conditions: read-out: Drug degradation
Procedure, shortened: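 Compound at 100 µM final in pooled human plasma diluted to 50% with PBS, pH 7.5. Sampled at 2 h (also 24 h), then extracted into acetonitrile and debris spun down. Analysed by positive-mode LC-MS on C18 with a 25→80% acetonitrile gradient over 9 min. Fraction remaining from peak integration; 2–4 independent runs.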

Compound: COC(=O)CNP(=O)(CC/C=C(\C)CO)Oc1ccccc1 (stereo unspecified)
t1/2 [1]: > 24 h
Activity [2]: Active
Ratio EC50 [3]: 2700
Ratio EC50 [4]: 3.6
IC50 (K562): > 100000 nM
EC50 [5]: 460 nM

Compound: Oc1ccccc1 [PHENOL]
IC50 (K562): > 100000 nM

Compound: Oc1cccc2ccccc12 [1-NAPHTHOL]
IC50 (K562): > 100000 nM

Compound: C/C(=C\CCP(=O)(NCC(=O)OC(C)C)Oc1cccc2ccccc12)CO (stereo unspecified)
t1/2 [1]: > 24 h
Activity [2]: Active
Ratio EC50 [3]: 12000
Ratio EC50 [4]: 16
IC50 (K562): > 100000 nM
EC50 [5]: 290 nM

Compound: COc1ccc2cc(C(=O)OCOP(=O)(CC/C=C(\C)CO)OC)c(=O)oc2c1 (stereo unspecified)
half-life [6]: 6 to 8 h

Compound: CCOC(=O)CNP(=O)(CC/C=C(\C)CO)Oc1ccc2ccccc2c1 (stereo unspecified)
t1/2 [1]: > 24 h
Activity [2]: Active
Ratio EC50 [3]: 7500
Ratio EC50 [4]: 10
EC50 [5]: 93 nM

Compound: Oc1ccc2ccccc2c1 [BETANAPHTHOL]
IC50 (K562): > 100000 nM

Compound: C/C(=C\CCP(=O)(NCC(=O)OC(C)C)Oc1ccccc1)CO (stereo unspecified)
t1/2 [1]: > 24 h
Activity [2]: Active
Ratio EC50 [3]: 3600
Ratio EC50 [4]: 4.9
EC50 [5]: 740 nM

Compound: C/C(=C\CCP(=O)(OCOC(=O)C(C)(C)C)OCOC(=O)C(C)(C)C)CO
t1/2 [1]: 8.4 h
Activity [2]: Active
metabolised at 2 h, 100 µM [7]: > 95%

Compound: COC(=O)CNP(=O)(CC/C=C(\C)CO)Oc1ccc2ccccc2c1 (stereo unspecified)
t1/2 [1]: > 24 h
Activity [2]: Active
Ratio EC50 [3]: 6900
Ratio EC50 [4]: 9.3
IC50 (K562): > 100000 nM
EC50 [5]: 120 nM

Compound: CCOC(=O)CNP(=O)(CC/C=C(\C)CO)Oc1cccc2ccccc12 (stereo unspecified)
t1/2 [1]: > 24 h
Activity [2]: Active
Ratio EC50 [3]: 11000
Ratio EC50 [4]: 15
EC50 [5]: 62 nM

Compound: COC(=O)CNP(=O)(CC/C=C(\C)CO)Oc1cccc2ccccc12 (stereo unspecified)
t1/2 [1]: > 24 h
Activity [2]: Active
Ratio EC50 [3]: 9100
Ratio EC50 [4]: 12
IC50 (K562): 40000 nM
EC50 [5]: 130 nM

Activity [2]: Active
Compound: C/C(=C\COP(=O)(O)OP(=O)(O)O)CO

Compound: C/C(=C\CCP(=O)(NCC(=O)OC(C)C)Oc1ccc2ccccc2c1)CO (stereo unspecified)
t1/2 [1]: > 24 h
Activity [2]: Active
Ratio EC50 [3]: 4900
Ratio EC50 [4]: 6.6
IC50 (K562): > 100000 nM
EC50 [5]: 210 nM

Compound: CCOC(=O)CNP(=O)(CC/C=C(\C)CO)Oc1ccccc1 (stereo unspecified)
Activity [2]: Active
IC50 (K562): > 100000 nM
EC50 [5]: 170 nM
